From ChEMBL document CHEMBL4513216, “Probing the Open Global Health Chemical Diversity Library for Multistage-Active Starting Points for Next-Generation Antimalarials” (ACS Infect Dis, 2020)

Experiment: Toxicity liver stage against HepG2, at 10uM
Format: cell-based
Set-up: test concentration 10 uM, cell line HepG2-A16-CD81EGFP
Conditions: human, HepG2-A16-CD81EGFP cells; read-out: INHIBITION
Procedure, shortened: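 Uninfected HepG2-A16-CD81EGFP cells, 3 × 10^3 per well, 1536-well, plated on prespotted compound at 10 μM final, parasite-free screening media added to match infected plates; puromycin 10 μM positive, DMSO 0.5% negative; run in parallel with 48 h PbLuc assay at 37 °C, 5% CO2; viability by CellTiter-Glo luminescence, normalized to controls.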

SMILES	cytotoxicity at 10 µM [%]
CCc1nc(CNC(=O)C2CCC(=O)N(Cc3ccccc3F)C2)no1 (configuration not stated)	-1.88
CCC(NC(N)=O)c1ccccc1OCC(=O)N1CCCC1 (configuration not stated)	-8.29
CCN1CC(COC(C)(C)C)Oc2ccncc2S1(=O)=O (configuration not stated)	-3.43
COc1cc(C2CC(=O)Oc3cc(C)[nH]c(=O)c32)ccc1OCC(=O)O (configuration not stated)	-4.23
Cc1ccc(C(=O)Nc2nnc(C(C)C)s2)c(-n2cnnn2)c1C	-0.649
COc1ccc(C(=O)Nc2ccc3ncn(C(C)C)c(=O)c3c2)cc1	4.04
CCc1cc(=O)[nH]c2nnc(SCC(=O)NC)n12	-4.06
CNC(=O)Cn1nc(C(C)C)c2cnn(C(C)(C)C)c2c1=O	-7.67
COc1nn(C)cc1-c1nnc(SCc2cccnc2)n1C	-2.06
CC(=O)Nc1ccc(CC(=O)N2CC(S(=O)(=O)C3CCCCC3)C2)cc1	-12.8
CCn1cc(C(=O)Nc2cc(C(=O)OC)ccc2C(=O)OC)cn1	-1.2
CN(C)CCCNC(=O)CNC(=O)N1CCc2c([nH]c3ccccc23)C1	3.33
O=C(COc1coc(CN2CCCCC2)cc1=O)Nc1ccc(Cl)cc1	3.48
COc1ccc(OC)c(Sc2ncccc2C(=O)N(C)CCC#N)c1	13.3
O=C(Cn1cc(-c2ccccc2)ncc1=O)Nc1nnc[nH]1	20.3
CCOc1ccc(C2CC(=O)Nc3c2c(=O)nc2sccn32)cc1 (configuration not stated)	-12.7
CN(C(=O)Cn1nc(-c2ccc(F)cc2)ccc1=O)C1CCS(=O)(=O)C1 (configuration not stated)	-3.57
CCn1nccc1CNC(=O)CCC1CCCC1	11.4
CCCN1CCN(c2nc(N)nc3c2nc(C)n3C)CC1	-5.15
Cc1noc(C)c1C(=O)N1CCC(c2cc3cnccc3[nH]2)CC1	7.07
CCc1cc(O)n2nc(C3CCN(C(=O)c4cccnc4)CC3)cc2n1	7.09
O=C1CN(C(=O)C2CN(c3cccc(F)c3)CCO2)CCN1 (configuration not stated)	5.37
CCc1ncc(CN2CCc3nc4sc(C)cc4c(=O)n3CC2)cn1	-6.47

SMILES	cytotoxicity at 10 µM [%]
O=S(=O)(c1ccc(F)cc1)N1CCCCC1c1cc[nH]n1 (configuration not stated)	-3.55
O=C(c1cccc(F)c1)N1CCOC(c2nc(-c3ncccn3)no2)C1 (configuration not stated)	5.3
COc1ccc(C(C)NCc2ccnn2C)cc1Cn1cccn1 (configuration not stated)	7.57
CCOC(C)c1nccn1CCC(=O)Nc1cc(C)on1 (configuration not stated)	10.1
Cc1cnn(CCNCc2cc(=O)n3cc(Cl)ccc3n2)c1	0.217
CCN(CC)C(CNC(=O)c1ccnc(N(C)C)c1)c1ccsc1 (configuration not stated)	-149
CC(NC(=O)NC1CCN(Cc2ccncc2)CC1)c1cccc(F)c1 (configuration not stated)	-12.5
O=C(c1ccn(-c2ccc(F)cc2)n1)N(CCO)Cc1cccnc1	17.5
CC(C)c1nc(CNc2ccc(N3CCC(CO)CC3)cn2)cs1	-2.6
Cc1cccnc1NC(=O)c1ccc(F)c(S(=O)(=O)N2CCC2)c1	4.5
Cc1nn(C)c(C)c1C1CCCN1CCOc1cccc(C#N)c1 (configuration not stated)	-8.41
CCC(=O)N1CCCN(c2cncc(-n3nc(C)cc3C)n2)CC1	-8.44
CCc1ccc(CNC(=O)NC2CCCc3c2cnn3CCO)s1 (configuration not stated)	-6.78
CS(=O)(=O)c1ccc(OCCNCc2ccc(F)cc2)cc1	-8.86
NC(=O)C(CNC(=O)CCc1ccsc1)Cc1ccc(F)cc1 (configuration not stated)	21.2
O=C(NCCOc1ncc(Cl)cc1Cl)NCc1ccncc1	-1.86
CCn1ccnc1CN1CCN(Cc2cnc(C)cn2)CC1C (configuration not stated)	-2.76
COCC(NC(=O)c1ccoc1)c1ccc(C)o1 (configuration not stated)	3.6
CCC1c2ccccc2CCN1C(=O)c1ccc(OC)nn1 (configuration not stated)	-12.8
CN(CC1CCCCC1)C(=O)c1cn(C)nc1-c1cccnc1	2.2
O=C(NCCCn1ccnc1)c1csc2c1CCCC2	-2.96
CCc1nc2n(n1)CCCC2NC(=O)Nc1cc(OC)ccc1C (configuration not stated)	12.7
CN(CC(F)(F)F)C(=O)CNC(=O)Cc1ccccc1O	6.31

SMILES	cytotoxicity at 10 µM [%]
COc1ccc(C2CCCN2C(=O)c2cc3c([nH]c2=O)CCC3)cc1 (configuration not stated)	-10.7
Cc1ccsc1CNC(=O)NC1CCCc2c1cnn2CCO (configuration not stated)	3.33
CN(Cc1cccc(F)c1)C(=O)CN1CCCCC1Cn1cncn1 (configuration not stated)	-8.25
c1ccc(C2CCCN2Cc2nnnn2C2CC2)cc1 (configuration not stated)	-5.04
COCCNC(=O)C[C@@H]1COC[C@H]2CN(C(=O)COC)C[C@@H]12	-96.5
COC[C@@]12CCO[C@@H]1CCN(C(=O)C1CCOCC1)C2	-106
CCS(=O)(=O)N1CCC2(CCN(Cc3ccc(C)o3)C2)C1 (configuration not stated)	-116
CC(=O)Nc1nc(C)c(S(=O)(=O)NCCc2cccnc2)s1	-10.5
CN1CCN2CCN(Cc3cc(=O)n4c5c(cccc35)CCC4)CC2C1 (configuration not stated)	9.05
CCCN1CCC(N2CCOC(Cc3cccc(OC)c3)C2)CC1 (configuration not stated)	8.69
Cc1ccc2[nH]c(CN(C)Cc3ccccc3C(=O)O)nc2c1	7.01
CC(NC(=O)c1cn(CCC2CCCCC2)nn1)c1cnn(C)c1 (configuration not stated)	6.2
COc1ccc(-n2cccn2)c(CN2CCC3(CCCNC3)C2)c1 (configuration not stated)	-1.09
Cc1ccc(C(=O)N2CCC3(CC2)c2ccccc2[C@@H](N)[C@@H]3O)c(=O)[nH]1	-2.72
CCCN1CCN(C(=O)c2cccc3cccnc23)[C@H]2CS(=O)(=O)C[C@H]21	4.36
O=C(NCC(O)c1cccc(O)c1)C1CCN(C2CCCCC2)CC1 (configuration not stated)	7.16
c1ccc2c(c1)CC(Cc1cc(N3CCCC3)cnn1)CO2 (configuration not stated)	-6.03
O=C(O)[C@@H]1CN(C(=O)c2ccc(Cl)cc2)C[C@H]1c1cccc(F)c1	-132
O=C(c1cn2cc(Cl)ccc2n1)N1CCC(CCn2cccn2)CC1	-10.2
O=C(c1cc(Cn2ccc3ccccc32)[nH]n1)N1CCCCC1CO (configuration not stated)	6.03
CNc1nc(C(=O)NCc2cccnc2N(C)C2CCCCC2)cs1	-5.35
COCCN(Cc1cccc(OCCO)c1)Cc1ccccc1F	-9.53
CC1=C(C(=O)N2CCCC(Cn3cc(CO)nn3)C2)OCCO1 (configuration not stated)	0.92

SMILES	cytotoxicity at 10 µM [%]
COCCCN(Cc1cnc(-c2cccs2)nc1)C1CCN(C)CC1	-3.85
CN(Cc1n[nH]c(=O)n1CCc1ccccc1F)S(C)(=O)=O	-1.78
CC(NC(=O)Cc1cc2c(cc1Cl)OCCO2)c1ccncn1 (configuration not stated)	-6.29
CC(C)c1cc(N2CCC[C@H](N)C2)n2nccc2n1	-5.42
COc1ccc(C)cc1-n1cnnc1C1CCOCC1	11.2
CCSCCNC(=O)C(c1cccc(C)c1)N(C)C (configuration not stated)	-23
Cc1cnn(C(C)C2CC2)c1NC(=O)c1cnccn1 (configuration not stated)	-5.39
CCCn1nccc1C(=O)N1CCCN(CCCc2ccccc2)CC1	-2.06
O=C(CCN1CCOC1=O)Nc1cnn(-c2ccccc2Cl)c1	-3.39
COc1ccccc1C(O)CNC(=O)NCc1csc(C)n1 (configuration not stated)	-5.34
Cc1noc(C)c1S(=O)(=O)NC(=O)COc1cccc(C(C)C)c1	-10.7
NC(=O)CN1CCN(C(=O)c2cc(Cl)cc3cccnc23)CC1	-9.19
COc1cccc(-n2nnc(C(=O)N3CCC(C(N)=O)CC3)c2C)c1	-6.66
O=C(c1ccc(N2CCOCC2)nc1)N1CCCC(n2ccnc2)C1 (configuration not stated)	-18.2
O=C(Cc1ccccc1)N1CCN(CC(O)c2ccc(F)cc2)CC1 (configuration not stated)	-13.8
Cc1nn(C)c(C)c1C1CCCN1Cc1ccc(C(N)=O)cc1 (configuration not stated)	-1.01
CC(NC(=O)N1CCC(c2ccccc2)CC1)c1nncn1C (configuration not stated)	-10.3
Cn1nc2c(cc1=O)CN(Cc1nc(-c3cccnc3)no1)CC2	-14.6
Cc1cnn(CC(C)NCc2ccccc2OCc2cccnc2)c1 (configuration not stated)	-12.9
CC(NCc1cccc(Cl)c1)c1ccc(OCC(=O)NC2CC2)cc1 (configuration not stated)	-12.2
c1cnn(CC2CN(c3ncnc4[nH]ccc34)CCO2)c1 (configuration not stated)	-8.81
CC(=O)NCC1CCN(C(=O)NCCc2ccc(Cl)s2)CC1	-6.19
CCn1cnnc1C1CCN(C(=O)c2cccc3c2ccn3C)CC1	-8

SMILES	cytotoxicity at 10 µM [%]
Cc1nc(C)n(CC2CN(Cc3cccnc3)CCO2)n1 (configuration not stated)	-5.38
Cc1nc(C)c(C(=O)NCCNC(=O)Cc2cccc(F)c2)s1	-8.45
Cn1ccnc1CN1CCN(CC(=O)NCC(F)(F)F)CC1	-10
Cn1cnc2c1CCN(Cc1csc(-c3ccsc3)n1)C2	-8.78
O=C(Nc1cccc2c1CCCC2)C1CCCN1c1nccs1 (configuration not stated)	-4.15
COCCOc1ncccc1C(=O)Nc1ccc(-n2cncn2)c(F)c1	-0.138
CCn1cc(NC(=O)NCC(C)O)cn1 (configuration not stated)	-4.84
Cc1nccn1CC1CCCN1S(=O)(=O)Cc1ccccc1F (configuration not stated)	-3.33
O=C(CCN1CCCN(c2nccs2)CC1)NCC1CCCCC1	-5.1
O=C(c1ccc(O)c(Cl)c1)N1CCC(c2n[nH]c(C3CC3)n2)CC1	6.91
CC(C)c1nc(CN2CCN(C(C)c3nc(C4CC4)no3)CC2)no1 (configuration not stated)	6.54
Cc1nc(CN2CCCN(CC(=O)Nc3cccnc3)CC2)no1	2.31
Cc1ccc2cc(C(=O)NCCn3nc4ccccn4c3=O)[nH]c2c1	2.95
Cc1ccc(CN2CC[C@H]3[C@H](CO[C@H]3CN(C)C)C2)o1	-129
Cc1nn(CCO)c(C)c1CNC1CCOc2ccccc21 (configuration not stated)	14.4
CNC(=O)c1cc2c(nc1N(C)C)CCN(C)CC2	-149
CN(C)CCN1C(=O)CCC12CCN(C(=O)c1cccnc1)CC2	6.41
O=C1COC2(COCCN(Cc3ccsc3)C2)CN1c1ccc(F)cc1 (configuration not stated)	2.83
COCC1CC2(CCN(CC3CC3)CC2)CN1Cc1ccccn1 (configuration not stated)	-97.4
CSc1ccc(-c2cc(CN)nc3ccnn23)cc1	-7.5
